Experimental data taken from ChEMBL document CHEMBL1921733, “III. Identification of novel CXCR3 chemokine receptor antagonists with a pyrazinyl-piperazinyl-piperidine scaffold” (Bioorg Med Chem Lett, 2011).

Legend:
[1] = biological target: T1, C-X-C chemokine receptor type 3 (Homo sapiens, UniProt P49682); assay: Displacement of [125I]CXCL10 from human CXCR3 expressed in mouse BA/F3 cells; format: cell-based, BaF3
T1 sequence (P49682 whole entry): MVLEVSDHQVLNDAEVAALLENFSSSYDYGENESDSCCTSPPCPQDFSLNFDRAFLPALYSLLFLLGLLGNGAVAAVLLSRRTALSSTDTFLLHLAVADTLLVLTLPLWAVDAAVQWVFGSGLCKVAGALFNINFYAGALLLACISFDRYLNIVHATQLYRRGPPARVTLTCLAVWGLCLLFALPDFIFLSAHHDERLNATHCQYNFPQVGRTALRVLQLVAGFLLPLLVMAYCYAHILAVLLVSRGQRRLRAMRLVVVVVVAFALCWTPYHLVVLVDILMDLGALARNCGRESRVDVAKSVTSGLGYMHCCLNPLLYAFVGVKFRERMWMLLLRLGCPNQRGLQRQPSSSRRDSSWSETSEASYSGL
Method in brief: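 Radioligand displacement of 125I-labelled human CXCL10 from recombinant Ba/F3 cells expressing human CXCR3.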

hERG (KCNH2) = hERG (KCNH2) (Homo sapiens, UniProt Q12809); assay: Inhibition of human ERG at 10 uM by rubidium efflux assay
Chain of hERG (KCNH2) (Q12809 whole entry): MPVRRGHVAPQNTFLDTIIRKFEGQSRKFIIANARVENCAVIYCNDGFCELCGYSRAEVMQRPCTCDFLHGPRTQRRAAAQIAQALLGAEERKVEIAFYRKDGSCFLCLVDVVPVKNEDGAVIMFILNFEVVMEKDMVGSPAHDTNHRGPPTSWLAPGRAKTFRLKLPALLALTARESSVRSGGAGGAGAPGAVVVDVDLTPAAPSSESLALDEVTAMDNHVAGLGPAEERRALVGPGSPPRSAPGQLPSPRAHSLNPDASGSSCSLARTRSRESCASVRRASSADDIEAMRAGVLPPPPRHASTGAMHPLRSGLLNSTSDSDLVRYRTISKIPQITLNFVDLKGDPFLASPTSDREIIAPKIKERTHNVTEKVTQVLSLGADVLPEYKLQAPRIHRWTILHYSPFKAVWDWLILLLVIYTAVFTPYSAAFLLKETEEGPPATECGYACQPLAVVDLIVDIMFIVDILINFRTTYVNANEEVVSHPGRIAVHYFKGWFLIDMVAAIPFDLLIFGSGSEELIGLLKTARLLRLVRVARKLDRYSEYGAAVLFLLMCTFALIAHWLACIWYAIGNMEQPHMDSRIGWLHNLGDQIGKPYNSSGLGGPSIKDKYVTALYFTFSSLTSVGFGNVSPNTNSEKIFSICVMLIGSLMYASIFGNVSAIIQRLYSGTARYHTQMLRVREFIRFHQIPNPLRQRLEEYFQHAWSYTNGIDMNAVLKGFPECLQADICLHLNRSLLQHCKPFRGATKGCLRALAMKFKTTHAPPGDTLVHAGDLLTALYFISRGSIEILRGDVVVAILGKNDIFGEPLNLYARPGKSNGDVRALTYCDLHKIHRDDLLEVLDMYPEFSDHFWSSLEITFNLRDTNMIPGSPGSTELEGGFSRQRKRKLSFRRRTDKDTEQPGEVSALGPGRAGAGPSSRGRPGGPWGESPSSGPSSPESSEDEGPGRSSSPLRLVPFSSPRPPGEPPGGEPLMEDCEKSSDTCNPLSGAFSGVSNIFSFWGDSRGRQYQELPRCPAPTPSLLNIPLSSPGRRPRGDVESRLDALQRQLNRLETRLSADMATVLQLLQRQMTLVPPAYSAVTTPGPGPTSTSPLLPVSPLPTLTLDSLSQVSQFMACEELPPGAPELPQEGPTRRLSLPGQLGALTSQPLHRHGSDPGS
Method in brief: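 hERG K+ channel block measured by rubidium efflux with test compound at 10 μM, reported as % inhibition.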

[2] = AUC in rat at 10 mg/kg, po after 6 hrs; conditions: in vivo

| Structure (SMILES) | IC50 [1] | inhibition at 10 µM (hERG (KCNH2)) | AUC at 6 h [2] |
| --- | --- | --- | --- |
| CC[C@H]1CN(c2ncc(C(N)=O)nc2C)[C@@H](C)CN1C1CCN(C(=O)c2ccc(Cl)cc2)CC1 | > 1000 nM |  |  |
| CC[C@H]1CN(c2nc(N)c(C(=O)NCC(C)(C)O)nc2Cl)CCN1C1CCN(Cc2ccc(Cl)cc2)CC1 | 8.4 nM |  |  |
| CC[C@H]1CN(c2ncc(C(N)=O)nc2C(F)(F)F)CCN1C1CCN(C(=O)c2ccc(Cl)nc2N)CC1 | 1.9 nM | 0% | 15.3 µM·h |
| CC[C@H]1CN(c2nc(N)c(C(=O)NCCNS(N)(=O)=O)nc2Cl)CCN1C1CCN(Cc2ccc(Cl)cc2)CC1 | 1.9 nM |  |  |
| CC[C@H]1CN(c2nc(N)c(C(=O)NCC(C)O)nc2Cl)CCN1C1CCN(Cc2ccc(Cl)cc2)CC1 (some centres undefined) | 0.3 nM |  |  |
| CC[C@H]1CN(c2nc(N)c(C(N)=O)nc2Cl)CCN1C1CCN(Cc2ccc(Cl)cc2)CC1 |  |  | 5.1 µM·h |
| CC[C@H]1CN(c2ncc(C(=O)NC)nc2C)CCN1C1CCN(C(=O)c2ccc(Cl)cc2)CC1 | 3.6 nM | 41% |  |
| CC[C@H]1CN(c2ncc(C(N)=O)nc2C)CCN1C1CCN(C(=O)c2ccc(Cl)cc2)CC1 | 18 nM | 6% |  |
| CCNC(=O)c1cnc(N2CCN(C3CCN(C(=O)c4ccc(Cl)cc4)CC3)[C@@H](CC)C2)c(C)n1 | 2 nM | 44% | 2.9 µM·h |
| CC[C@H]1CN(c2ncc(C(N)=O)nc2Cl)CCN1C1CCN(C(=O)c2ccc(Cl)nc2N)CC1 | 2.5 nM | 7% |  |
| CC[C@H]1CN(c2nc(N)c(C(N)=O)nc2Cl)CCN1C1CCN(Cc2ccc(C#N)cc2)CC1 | 8.5 nM |  |  |
| CC[C@@H]1CN(C2CCN(C(=O)c3ccc(Cl)cc3)CC2)[C@@H](CC)CN1c1ncc(C(N)=O)nc1C | 235 nM | 13% |  |
| CC[C@H]1CN(c2ncc(C(N)=O)nc2C)[C@H](C)CN1C1CCN(C(=O)c2ccc(Cl)cc2)CC1 | 5.4 nM | 9% |  |
| CC[C@H]1CN(c2ncc(C(=O)NC3CC3)nc2C(F)(F)F)CCN1C1CCN(C(=O)c2ccc(Cl)nc2N)CC1 | 1.8 nM | 53% | 3.6 µM·h |
| CC[C@H]1CN(c2ncc(C(=O)NC(C)C)nc2Cl)CCN1C1CCN(C(=O)c2ccc(Cl)nc2N)CC1 | 0.9 nM | 56% |  |
| CC[C@H]1CN(c2ncc(C(=O)NC3CC3)nc2C)CCN1C1CCN(C(=O)c2ccc(Cl)nc2N)CC1 | 1.9 nM | 16% | 22 µM·h |
| CC[C@H]1CN(c2ncc(C(=O)NC(C)(C)C)nc2Cl)CCN1C1CCN(C(=O)c2ccc(Cl)nc2N)CC1 | 1.5 nM | 13% |  |
| CC[C@H]1CN(c2ncc(C(=O)NC)nc2C)CCN1C1CCN(C(=O)c2ccc(Cl)nc2N)CC1 | 2.4 nM | 5% | 12.1 µM·h |
| CC[C@H]1CN(c2ncc(C(=O)NC[C@@H](C)O)nc2Cl)CCN1C1CCN(C(=O)c2ccc(Cl)nc2N)CC1 | 2.9 nM | 17% |  |
| CC[C@H]1CN(c2nc(N)c(C(=O)NCCO)nc2Cl)CCN1C1CCN(Cc2ccc(Cl)cc2)CC1 | 0.4 nM |  |  |

| Structure (SMILES) | IC50 [1] | inhibition at 10 µM (hERG (KCNH2)) | AUC at 6 h [2] |
| --- | --- | --- | --- |
| CC[C@H]1CN(c2ncc(C(=O)NC3CC3)nc2Cl)CCN1C1CCN(C(=O)c2ccc(Cl)nc2N)CC1 | 1.2 nM | 19% |  |
| CCNC(=O)c1cnc(N2CCN(C3CCN(Cc4ccc(Cl)cc4)CC3)[C@@H](CC)C2)c(Cl)c1 |  |  | 0.4 µM·h |
| CC[C@H]1CN(c2ncc(C(=O)NC)nc2C)[C@H](C)CN1C1CCN(C(=O)c2ccc(Cl)cc2)CC1 | 4.2 nM | 30% |  |
| CC[C@H]1CN(c2nc(N)c(C(=O)NC)nc2Cl)CCN1C1CCN(Cc2ccc(Cl)cc2)CC1 | 0.3 nM |  |  |
| CC[C@H]1CN(c2nc(N)c(C(N)=O)nc2Cl)CCN1C1CCN(Cc2ccc(OC(F)(F)F)cc2)CC1 | 3.7 nM |  |  |
| CC[C@H]1CN(c2nc(N)c(C(=O)NCC(F)(F)F)nc2Cl)CCN1C1CCN(Cc2ccc(Cl)cc2)CC1 | 0.8 nM |  |  |
| CC[C@H]1CN(c2nc(N)c(C(=O)NCCNS(C)(=O)=O)nc2Cl)CCN1C1CCN(Cc2ccc(Cl)cc2)CC1 | 4.4 nM | 39% |  |
| CC[C@H]1CN(c2ncc(C(=O)NC3CC3)nc2C)CCN1C1CCN(C(=O)c2ccc(Cl)cc2)CC1 | 1.1 nM | 74% | 8.4 µM·h |
| CC[C@H]1CN(c2nc(N)c(C(N)=O)nc2Cl)CCN1C1CCN(C(CO)c2ccc(Cl)cc2)CC1 (some centres undefined) | 1.9 nM |  |  |
| CC[C@H]1CN(c2ncc(C(=O)NC)nc2C(F)(F)F)CCN1C1CCN(C(=O)c2ccc(Cl)nc2N)CC1 | 1.5 nM | 0% | 6.4 µM·h |
| CC[C@H]1CN(c2nc(N)c(C(=O)NCCNS(=O)(=O)C(F)(F)F)nc2Cl)CCN1C1CCN(Cc2ccc(Cl)cc2)CC1 | 0.9 nM |  |  |
| CC[C@H]1CN(c2nc(N)c(C(N)=O)nc2Cl)CCN1C1CCN(Cc2ccc(Cl)cc2[C@H](O)C(N)=O)CC1 | 4.1 nM | 14% |  |
| CC[C@H]1CN(c2ncc(C(=O)NCCO)nc2Cl)CCN1C1CCN(C(=O)c2ccc(Cl)nc2N)CC1 | 2.9 nM | 11% |  |
| CC[C@H]1CN(c2ncc(C(N)=O)nc2C)CCN1C1CCN(C(=O)c2ccc(Cl)nc2N)CC1 | 4 nM | 0% | 30.2 µM·h |
| CC[C@H]1CN(c2nc(N)c(C(=O)NCCNS(N)(=O)=O)nc2Cl)CCN1C1CCN(Cc2ccc(F)c(F)c2)CC1 | 9 nM | 4% |  |
| CC[C@H]1CN(c2nc(N)c(C(=O)NCCS(C)(=O)=O)nc2Cl)CCN1C1CCN(Cc2ccc(Cl)cc2)CC1 | 6.4 nM |  |  |
| CC[C@H]1CN(c2nc(N)c(C(=O)N[C@@H]3CCOC3=O)nc2Cl)CCN1C1CCN(Cc2ccc(Cl)cc2)CC1 | 1.5 nM |  |  |
| CC[C@H]1CN(c2ncc(C(=O)NC3CC3)nc2C)[C@H](C)CN1C1CCN(C(=O)c2ccc(Cl)cc2)CC1 | 1.3 nM | 7% | 9.8 µM·h |
| CC[C@H]1CN(c2nc(N)c(C(=O)NCCO)nc2Cl)CCN1C1CCN(C(=O)c2ccc(Cl)nc2N)CC1 | 3.4 nM | 17% | 5.9 µM·h |
| CC[C@H]1CN(c2nc(N)c(C(N)=O)nc2Cl)CCN1C1CCN(C(=O)c2ccc(Cl)cc2)CC1 | 76 nM |  |  |
